Sampled rows, rich in hits. Any-hit rate of the full collection: about 2%.
SR-BI DiI inh: blocks mouse SR-BI lipid uptake from DiI-HDL | ldlA[mSR-BI] CHO cells, DiI-HDL uptake fluorescence, 3 h | inhibition, % at 12.5 µM | 320,000 compounds, 0.96% hits | AID 488896;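 active = mean replicate inhibition of at least 70% and a set share of replicates each scoring 70 or more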;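 also: 0% = median of neutral control wells and 100% = median of positive control wells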
CDK5 p35 inh: blocks human CDK5/p35 kinase activity | Q00535+Q15078 | Recombinant CDK5/p35, ADP-Glo luminescence, 60 min | inhibition, % at 10 µM | 330,000 compounds, 0.01% hits;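 active = highest replicate inhibition of at least 50% and at least 75% of replicates reaching 50%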;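 also: plate controls were DMSO neutral control for no effect and GW8510 at 10 µM for full effect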
dFosB act-1: activators of mouse delta FosB homodimer | P13346 | purified delta FosB, TAMRA-CDK5 oligo fluorescence polarization; percent of positive-control signal above neutral wells | activation, % at 25 µM | 340,000 compounds, 0.99% hits | AID 493131;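 active = mean activation above about 17%, with every replicate also reaching it, limit read from the data, passing the limit was not always enough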
Target sequence (P13346 whole entry, looked up): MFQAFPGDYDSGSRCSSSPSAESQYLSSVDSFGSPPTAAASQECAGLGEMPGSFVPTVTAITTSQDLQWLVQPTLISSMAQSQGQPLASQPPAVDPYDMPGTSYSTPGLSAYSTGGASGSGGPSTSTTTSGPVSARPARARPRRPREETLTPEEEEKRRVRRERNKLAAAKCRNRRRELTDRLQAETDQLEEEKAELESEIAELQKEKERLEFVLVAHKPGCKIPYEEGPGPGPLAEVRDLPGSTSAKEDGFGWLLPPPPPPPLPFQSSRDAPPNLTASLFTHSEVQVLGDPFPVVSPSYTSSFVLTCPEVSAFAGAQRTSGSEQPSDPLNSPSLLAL
SR-BI DiI-HDL act: enhances SR-BI lipid uptake from DiI-HDL; CHO ldlA[mSR-BI] cells, DiI-HDL uptake fluorescence, 3 h; 100 = double the neutral-control signal; activation, % at 12.5 µM; 320,000 compounds, 0.096% hits; AID 504775;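 active = mean replicate activation of at least 60% and every replicate at or above 60%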;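 also: 0% = median plate neutral-control signal and 100% = twice that signal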
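System: CHO ldlA[mSR-BI] cells / Medium: HEPES-buffered (25 mM, pH 7.4) F12 plus 0.5% BSA / Probe or stimulus: labelled HDL, 10 µg/mL / Doses: single compound concentration, delivered by pin transfer / Schedule: 3 h, 37 °C / Measured by: DiI fluorescence, bottom read / Measure: cell-associated DiI fluorescence as measure of HDL uptake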
dFosB act-2: enhances mouse delta FosB homodimer binding to DNA; activation, % at 24.9 µM; 2,400 tested, under 10 active; shares compounds with dFosB act-1; AID 588690; purified delta FosB, TAMRA-CDK5 oligo fluorescence polarization; normalised: neutral wells 0, positive control 100;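 active = highest replicate activation at or above 34% and every replicate reaching that threshold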;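 also: higher polarization means more probe DNA bound by delta FosB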
The depositor's hits bear a star; . = no result shown.

SMILES | SR-BI DiI inh | CDK5 p35 inh | dFosB act-1 | SR-BI DiI-HDL act | dFosB act-2
CN(c1ccccc1)S(=O)(=O)c1nnc(NC(=O)COc2ccccc2)s1 | -1.5 | . | 19.8* | 1.5 | 0.0
O=C(Nc1ccncc1)C1c2ccccc2Oc2ccccc21 | -15.6 | -0.3 | 0.3 | 15.6 | .
CNC(=O)NC(=O)COc1ccc2oc3c(c2c1)CCCC3 | . | 0.1 | -4.2 | . | .
Cc1ccc([N+](=O)[O-])cc1-c1ccc(/C=C(\C#N)c2[nH]nc(N)c2C#N)o1 | -13.5 | -0.6 | 29.2* | 13.5 | 5.4
O=C(CNc1ccc2ccccc2c1)N/N=C/c1ccc([N+](=O)[O-])o1 | 4.8 | -0.8 | 31.0* | -4.8 | 4.0
Cc1ccc(C)c(NC(=S)NC(NC(=O)Cc2cccc3ccccc23)C(Cl)(Cl)Cl)c1 (stereo not drawn) | 44.5 | 1.8 | 27.6* | -44.5 | 3.1
COc1ccc(OC)c(C(=O)NC(CC(N)=O)c2ccc(NCCOc3ccccc3)c([N+](=O)[O-])c2)c1 (stereo not drawn) | 11.7 | 0.0 | -3.8 | -11.7 | .
O=C(Cc1ccccc1F)Nc1nc(-c2cccnc2)cs1 | 7.4 | -1.4 | 38.8* | -7.4 | 5.6
O=C(Nc1ccccc1)Nc1snnc1C(=O)Nc1cccc(O)c1 | 63.5 | 1.5 | 57.3* | -63.5 | 1.2
Cc1ccc2cc3c(=O)n(C)cc(C=O)c3nc2c1 | . | 1.7 | -14.3 | . | .
O=C(Nc1ccc(-n2ccc(C(F)(F)F)n2)cc1)Nc1cccc(Cl)c1 | 25.5 | -0.2 | 28.7* | -25.5 | 5.9
CCN1C(=O)[C@@H]2[C@@H](c3ccc(-c4ccc(OC)cc4)c(OC)c3)N3CCCC[C@@]3(C(=O)OC)[C@@H]2C1=O | 9.6 | 1.4 | 3.6 | -9.6 | .
CSCCC(NS(=O)(=O)c1ccc2c(c1)OCCO2)C(=O)N(C)Cc1ccccc1F (stereo not drawn) | -10.5 | -1.2 | 6.6 | 10.5 | .
COc1ccc(/C=N\NC(=O)c2ccc(-c3ccccc3)cc2)cc1COC(C)=O | 59.3 | -1.8 | 34.5* | -59.3 | -5.0
Cc1ccc(-n2c(SCC(=O)Nc3nccs3)nc3c(c2=O)SCC3)cc1 | 8.6 | -0.5 | 38.2* | -8.6 | 0.6
CC(C)(CC(=O)O)CC(=O)N1CCN(c2cc(C(F)(F)F)nc3ccccc23)CC1 | -3.3 | 0.4 | -2.7 | 3.3 | .
COc1ccccc1NC(=O)Nc1nc(CC(=O)Nc2cccc(F)c2)cs1 | 36.0 | -0.4 | 11.9 | -36.0 | .
Cc1ccc(CNC(=O)Cn2c(=O)n(-c3ccccc3)c(=O)c3sccc32)cc1 | -23.7 | 0.6 | 21.1* | 23.7 | -9.5
CCOC(=O)C(Cc1c[nH]c2ccccc12)NC(=O)c1ccccc1Br (stereo not drawn) | 1.0 | -2.2 | -4.5 | -1.0 | .
CC(=O)Oc1cccc(N2C(=O)c3ccc(C(=O)Nc4c[nH]c(=O)[nH]c4=O)cc3C2=O)c1 | -10.5 | -2.5 | 20.3* | 10.5 | 0.7
Cc1ccc(NC(=O)c2c(C)nc3ccccn23)cc1C | -1.8 | -3.9 | 0.4 | 1.8 | .
Cc1ccc2nc3c(c(Nc4ccc5c(c4)OCCO5)c2c1)CCC3 | 17.9 | 5.0 | 29.8* | -17.9 | 1.7
COc1ccc(CCn2c(SCC(=O)Nc3cc(C)on3)nc3ccsc3c2=O)cc1OC | 10.3 | 2.0 | 23.3* | -10.3 | 4.0
CCCn1c(N)c(C(=O)CSc2nc3ncc(Cl)cc3[nH]2)c(=O)n(C)c1=O | 69.5 | 0.3 | 27.6* | -69.5 | 5.1
NS(=O)(=O)c1ccc(NC(=O)c2ccc(Cl)c(S(=O)(=O)NCc3ccco3)c2)cc1 | 37.2 | 1.4 | -9.6 | -37.2 | .
SMILES | SR-BI DiI inh | CDK5 p35 inh | dFosB act-1 | SR-BI DiI-HDL act | dFosB act-2
COc1ccc(CNC(=O)c2ccc(N3CCOCC3)c([N+](=O)[O-])c2)cc1 | 11.8 | -0.8 | -11.5 | -11.8 | .
O=S(=O)(Nc1ccc(Br)cn1)c1ccc2ccccc2c1 | -11.6 | 1.4 | -1.2 | 11.6 | .
Cc1ccc(NC(=O)c2cc(C)nn2-c2ccccc2)cc1 | . | 0.2 | -5.4 | . | .
C/C(=N\N=C(/N)SC1CC(=O)N(c2ccc(Cl)c(Cl)c2)C1=O)c1cccs1 (stereo not drawn) | 59.0 | 1.9 | 25.2* | -59.0 | 2.7
CC1(C)CC(N=c2cc(-c3ccccc3)oc3ccc(Cl)cc23)CC(C)(C)N1 | 18.8 | 0.1 | 40.5* | -18.8 | -2.6
Cc1cccc(C(=O)NCC(=O)NCC2COc3ccccc3O2)c1 (stereo not drawn) | 23.3 | 0.3 | 1.5 | -23.3 | .
CCC(C)[C@H](NC(=O)NC(C)C)C(=O)O (stereo partly drawn) | -10.4 | -0.7 | -6.2 | 10.4 | .

Source: PubChem
